From ChEMBL document CHEMBL1157283, “Cytotoxic xenia diterpenoids from the soft coral Xenia umbellata” (2006)
≈ marks a conversion by molar mass, not a printed value.

How the values were obtained:
A549 = assay: Cytotoxicity against human A549 cells; assay type: functional, cell-based
Method in brief: (§1)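 Human A549 (lung adenocarcinoma) and HT-29 (colon adenocarcinoma) cells were obtained from ATCC. In vitro cytotoxicity was measured on the cultured cells.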

HT-29 = assay: Cytotoxicity against human HT29 cells; assay type: functional, cell-based; method in brief: as §1
P388 = assay: Cytotoxicity against mouse P388 cells; assay type: functional; conditions: read-out: ED50 (the source's name)

Row | Compound | Activity (A549) | Activity (HT-29) | EC50 (P388)
1 | C=C1CC[C@@H]2O[C@@]2(C)CC[C@H]2[C@H]1C(=O)O[C@@]2(/C=C/C1OC1(C)C)CO (stereo partly drawn) | Not toxic | Not toxic | 
2 | C=C1CC[C@@H]2O[C@@]2(C)CC[C@H]2[C@H]1C(=O)O[C@@]2(/C=C/C1OC1(C)C)COC(C)=O (stereo partly drawn) | Not toxic | Not toxic | 
3 | C=C1C[C@@H](O)/C=C(\C)CC[C@@H]2/C(=C\C=C\C(C)(C)O)[C@@H](OC)O[C@H](OC)[C@@H]12 | Not toxic | Not toxic | 
4 | CC(C)(O)/C=C/C=C(/C=O)[C@H]1CC[C@@]2(C)C[C@](O)(CC[C@H]2O)[C@@H]1C=O | Not toxic | Not toxic | 
5 | CC(C)(O)/C=C/C=C1/COC(=O)[C@H]2C3=CC[C@@H](O)[C@@](C)(CC[C@H]12)C3 | Not toxic | Not toxic | 
6 | C=C(C)C(O)C/C=C(/COC(C)=O)[C@H]1CC[C@@]2(C)C[C@](O)(CC[C@H]2O)[C@@H]1C(=O)OC (stereo partly drawn) [UMBELLACIN B] | Not toxic | Not toxic | 1.6 µg/mL (≈ 3.77 µM)
7 | COC(=O)[C@@H]1[C@@H](/C(=C\CC(O)C(C)(C)O)COC(C)=O)CC[C@]2(C)[C@@H]3CC[C@]12CO3 (stereo partly drawn) [UMBELLACIN D] | Not toxic | Not toxic | 4.2 µg/mL (≈ 9.89 µM)
8 | COC(=O)[C@H]1C2=CC[C@@H](O)[C@@](C)(CC[C@@H]1/C(=C\CC(O)C(C)(C)O)COC(C)=O)C2 (stereo partly drawn) [UMBELLACIN E] | Not toxic | Not toxic | 3.8 µg/mL (≈ 8.95 µM)
9 | C=C1CC/C=C(\C)CC[C@H](/C(=C\CC(O)C(C)(C)O)COC(C)=O)[C@H]1C(=O)OC (stereo partly drawn) [UMBELLACIN F] | Not toxic | Not toxic | 3.7 µg/mL (≈ 9.06 µM)
10 | C=C1CC[C@@H]2O[C@@]2(C)CC[C@H](/C(=C\CC(O)C(C)(C)O)COC(C)=O)[C@H]1C(=O)OC (stereo partly drawn) [UMBELLACIN H] | Not toxic | Not toxic | 3.4 µg/mL (≈ 8.01 µM)
11 | COC(=O)[C@@H]1[C@@H](/C(=C\CC(O)C(C)(C)O)COC(C)=O)CC[C@@]2(C)C[C@]1(O)CC[C@H]2O (stereo partly drawn) [UMBELLACIN I] | Not toxic | Not toxic | 3.6 µg/mL (≈ 8.13 µM)
